Laboratory results as given in ChEMBL document CHEMBL4390647, “Efficient click chemistry towards novel 1H-1,2,3-triazole-tethered 4H-chromene-d-glucose conjugates: Design, synthesis and evaluation of in vitro antibacterial, MRSA and antifungal activities” (Eur J Med Chem, 2019).
In brackets after ≈: the same amount, converted by molar mass.

What was measured:
[1] = system: Staphylococcus aureus; test: Antibacterial activity against Staphylococcus aureus MRSA198 clinical isolate-2 measured after 18 to 20 hrs by microbroth dilution method; assay type: functional; details: MRSA198 isolate-2
[2] = system: Bacillus subtilis; test: Antibacterial activity against Bacillus subtilis ATCC 11774 after 18 to 20 hrs by microbroth dilution method; assay type: functional
Outline: (§1)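 Inoculum from a 4–6-h broth adjusted to 0.5 McFarland, final 5 × 10⁵ CFU/mL. Incubation at 35°C for 18–20 h. MIC taken as the lowest concentration giving complete inhibition of visible growth; three experiments.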

[3] = system: Salmonella typhimurium; test: Antibacterial activity against Salmonella typhimurium ATCC 14028 measured after 18 to 20 hrs by microbroth dilution method; assay type: functional, Salmonella enterica subsp. enterica serovar Typhimurium; details: Salmonella enterica; outline: as §1
[4] = system: Staphylococcus aureus; test: Antibacterial activity against Staphylococcus aureus ATCC 11632 after 18 to 20 hrs by microbroth dilution method; assay type: functional; outline: as §1
[5] = system: Candida albicans; test: Antifungal activity against Candida albicans ATCC 7754 after 72 hrs by agar dilution method; assay type: functional; details: ATCC 7754, 72 h
Outline: (§2)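 Agar dilution on Sabouraud dextrose agar, with compounds at […] to 0.78 μM in twofold steps. Fungal suspensions at 10 CFU/mL as printed were applied to the compound-containing plates. Incubation at 35°C; MIC read after 72 h. Three experiments.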

[6] = system: Staphylococcus aureus; test: Antibacterial activity against Staphylococcus aureus MRSA198 clinical isolate-3 measured after 18 to 20 hrs by microbroth dilution method; assay type: functional; details: MRSA198 isolate-3
[7] = system: Escherichia coli; test: Antibacterial activity against Escherichia coli ATCC 25922 measured after 18 to 20 hrs by microbroth dilution method; assay type: functional; outline: as §1
[8] = system: Aspergillus flavus; test: Antifungal activity against Aspergillus flavus ATCC 204304 measured after 72 hrs by agar dilution method; assay type: functional; details: ATCC 204304, 72 h; outline: as §2
[9] = system: Staphylococcus epidermidis; test: Antibacterial activity against Staphylococcus epidermidis ATCC 12228 after 18 to 20 hrs by microbroth dilution method; assay type: functional; outline: as §1
[10] = system: Staphylococcus aureus; test: Antibacterial activity against Staphylococcus aureus MRSA198 clinical isolate-1 measured after 18 to 20 hrs by microbroth dilution method; assay type: functional; details: MRSA198 isolate-1
[11] = system: Saccharomyces cerevisiae; test: Antifungal activity against Saccharomyces cerevisiae SH 20 after 72 hrs by agar dilution method; assay type: functional; details: SH 20, 72 h; outline: as §2
[12] = system: Pseudomonas aeruginosa; test: Antibacterial activity against Pseudomonas aeruginosa […] measured after 18 to 20 hrs by microbroth dilution method; assay type: functional; outline: as §1
[13] = system: Aspergillus niger; test: Antifungal activity against Aspergillus niger ATCC 439 measured after 72 hrs by agar dilution method; assay type: functional; details: ATCC 439, 72 h; outline: as §2
[14] = Cytotoxicity against mouse RAW264.7 cells assessed as growth inhibition at 50 ug/mL after 120 hrs by MTT assay relative to control; assay type: cell-based; details: read-out: GI
Outline: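 RAW 264.7 mouse macrophages were seeded at 25,000 cells/well and left to attach overnight. Compound in DMSO was added from a 200× concentrate, in duplicate wells, to a 50 μg/mL test level; DMSO served as control. Exposure 120 h at 37°C in 5% CO₂. MTT (4 mg/mL in PBS) was added for 4 h, formazan dissolved in DMSO, and absorbance read at 560 nm. Viability expressed as % of untreated cells, mean ± SE of at least three independent experiments.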

[15] = system: Klebsiella pneumoniae; test: Antibacterial activity against measured after Klebsiella pneumoniae ATCC 4352 measured after 18 to 20 hrs by microbroth dilution method; assay type: functional; outline: as §1

Structure (SMILES) | MIC [1] | MIC [2] | MIC [3] | MIC [4] | MIC [5] | MIC [6] | MIC [7] | MIC [8] | MIC [9] | MIC [10] | MIC [11] | MIC [12] | MIC [13] | MIC [15] | inhibition at 120 h, 50 ug/mL [14]
CC(=O)OC[C@H]1O[C@@H](n2cc(COc3ccc4c(c3)OC(N)=C(C#N)C4c3cccc([N+](=O)[O-])c3)nn2)[C@H](OC(C)=O)[C@@H](OC(C)=O)[C@@H]1OC(C)=O (some centres not stated) | 6.25 µM (≈ 4.5 µg/mL) | 50 µM (≈ 36 µg/mL) | 400 µM (≈ 288 µg/mL) | 3.12 µM (≈ 2.25 µg/mL) | 200 µM (≈ 144 µg/mL) | 3.12 µM (≈ 2.25 µg/mL) | 50 µM (≈ 36 µg/mL) | 50 µM (≈ 36 µg/mL) | 400 µM (≈ 288 µg/mL) | 1.56 µM (≈ 1.12 µg/mL) | 6.25 µM (≈ 4.5 µg/mL) | 12.5 µM (≈ 9.01 µg/mL) | 12.5 µM (≈ 9.01 µg/mL) | – | 15.6%
CC(=O)OC[C@H]1O[C@@H](n2cc(COc3ccc4c(c3)OC(N)=C(C#N)C4c3ccc(C(C)C)cc3)nn2)[C@H](OC(C)=O)[C@@H](OC(C)=O)[C@@H]1OC(C)=O (some centres not stated) | 400 µM (≈ 287 µg/mL) | 6.25 µM (≈ 4.49 µg/mL) | 50 µM (≈ 35.9 µg/mL) | 100 µM (≈ 71.8 µg/mL) | 3.12 µM (≈ 2.24 µg/mL) | 200 µM (≈ 144 µg/mL) | 200 µM (≈ 144 µg/mL) | 50 µM (≈ 35.9 µg/mL) | 400 µM (≈ 287 µg/mL) | 400 µM (≈ 287 µg/mL) | 12.5 µM (≈ 8.97 µg/mL) | 6.25 µM (≈ 4.49 µg/mL) | – | 1.56 µM (≈ 1.12 µg/mL) | 17.9%
CC(=O)OC[C@H]1O[C@@H](n2cc(COc3ccc4c(c3)OC(N)=C(C#N)C4c3ccc(C)cc3)nn2)[C@H](OC(C)=O)[C@@H](OC(C)=O)[C@@H]1OC(C)=O (some centres not stated) | – | 50 µM (≈ 34.5 µg/mL) | 200 µM (≈ 138 µg/mL) | 400 µM (≈ 276 µg/mL) | 400 µM (≈ 276 µg/mL) | 400 µM (≈ 276 µg/mL) | 12.5 µM (≈ 8.62 µg/mL) | 3.12 µM (≈ 2.15 µg/mL) | 400 µM (≈ 276 µg/mL) | – | 3.12 µM (≈ 2.15 µg/mL) | 400 µM (≈ 276 µg/mL) | 100 µM (≈ 69 µg/mL) | 400 µM (≈ 276 µg/mL) | 19.6%
CC(=O)OC[C@H]1O[C@@H](n2cc(COc3ccc4c(c3)OC(N)=C(C#N)C4c3ccc(Cl)cc3Cl)nn2)[C@H](OC(C)=O)[C@@H](OC(C)=O)[C@@H]1OC(C)=O (some centres not stated) | 1.56 µM (≈ 1.16 µg/mL) | 3.12 µM (≈ 2.32 µg/mL) | 3.12 µM (≈ 2.32 µg/mL) | 12.5 µM (≈ 9.31 µg/mL) | 100 µM (≈ 74.5 µg/mL) | 3.12 µM (≈ 2.32 µg/mL) | 3.12 µM (≈ 2.32 µg/mL) | 25 µM (≈ 18.6 µg/mL) | 12.5 µM (≈ 9.31 µg/mL) | 6.25 µM (≈ 4.65 µg/mL) | 400 µM (≈ 298 µg/mL) | 50 µM (≈ 37.2 µg/mL) | – | 200 µM (≈ 149 µg/mL) | 18.1%
CC(=O)OC[C@H]1O[C@@H](n2cc(COc3ccc4c(c3)OC(N)=C(C#N)C4c3cccc(Cl)c3Cl)nn2)[C@H](OC(C)=O)[C@@H](OC(C)=O)[C@@H]1OC(C)=O (some centres not stated) | 200 µM (≈ 149 µg/mL) | 25 µM (≈ 18.6 µg/mL) | 50 µM (≈ 37.2 µg/mL) | 50 µM (≈ 37.2 µg/mL) | 25 µM (≈ 18.6 µg/mL) | 100 µM (≈ 74.5 µg/mL) | 200 µM (≈ 149 µg/mL) | 200 µM (≈ 149 µg/mL) | 200 µM (≈ 149 µg/mL) | 200 µM (≈ 149 µg/mL) | – | 6.25 µM (≈ 4.65 µg/mL) | 200 µM (≈ 149 µg/mL) | – | 23.8%

The remaining compounds from weak to strong by MIC [2], led by results:

MIC [1] | MIC [2] | MIC [3] | MIC [4] | MIC [5] | MIC [6] | MIC [7] | MIC [8] | MIC [9] | MIC [10] | MIC [11] | MIC [12] | MIC [13] | MIC [15] | Structure (SMILES) | inhibition at 120 h, 50 ug/mL [14]
400 µM (≈ 288 µg/mL) | 50 µM (≈ 36 µg/mL) | – | 400 µM (≈ 288 µg/mL) | 25 µM (≈ 18 µg/mL) | 200 µM (≈ 144 µg/mL) | 400 µM (≈ 288 µg/mL) | 1.56 µM (≈ 1.12 µg/mL) | 50 µM (≈ 36 µg/mL) | 400 µM (≈ 288 µg/mL) | 3.12 µM (≈ 2.25 µg/mL) | 50 µM (≈ 36 µg/mL) | – | 12.5 µM (≈ 9.01 µg/mL) | CC(=O)OC[C@H]1O[C@@H](n2cc(COc3ccc4c(c3)OC(N)=C(C#N)C4c3ccc([N+](=O)[O-])cc3)nn2)[C@H](OC(C)=O)[C@@H](OC(C)=O)[C@@H]1OC(C)=O (some centres not stated) | 27.6%
12.5 µM (≈ 8.82 µg/mL) | 12.5 µM (≈ 8.82 µg/mL) | 1.56 µM (≈ 1.1 µg/mL) | 25 µM (≈ 17.6 µg/mL) | 1.56 µM (≈ 1.1 µg/mL) | 12.5 µM (≈ 8.82 µg/mL) | 200 µM (≈ 141 µg/mL) | 12.5 µM (≈ 8.82 µg/mL) | 200 µM (≈ 141 µg/mL) | 12.5 µM (≈ 8.82 µg/mL) | 12.5 µM (≈ 8.82 µg/mL) | 100 µM (≈ 70.6 µg/mL) | 200 µM (≈ 141 µg/mL) | – | COc1ccc(C2C(C#N)=C(N)Oc3cc(OCc4cn([C@@H]5O[C@H](COC(C)=O)[C@@H](OC(C)=O)[C@H](OC(C)=O)[C@H]5OC(C)=O)nn4)ccc32)cc1 (some centres not stated) | 29.6%
– | 1.56 µM (≈ 1.11 µg/mL) | 6.25 µM (≈ 4.44 µg/mL) | 200 µM (≈ 142 µg/mL) | 25 µM (≈ 17.8 µg/mL) | 400 µM (≈ 284 µg/mL) | 1.56 µM (≈ 1.11 µg/mL) | 6.25 µM (≈ 4.44 µg/mL) | 3.12 µM (≈ 2.22 µg/mL) | – | – | 12.5 µM (≈ 8.88 µg/mL) | 400 µM (≈ 284 µg/mL) | 400 µM (≈ 284 µg/mL) | CC(=O)OC[C@H]1O[C@@H](n2cc(COc3ccc4c(c3)OC(N)=C(C#N)C4c3ccccc3Cl)nn2)[C@H](OC(C)=O)[C@@H](OC(C)=O)[C@@H]1OC(C)=O (some centres not stated) | 21.1%
